The text below walks through data of ChEMBL document CHEMBL4000205, “Synthesis and molecular modelling studies of phenyl linked oxadiazole-phenylhydrazone hybrids as potent antileishmanial agents” (Eur J Med Chem, 2017).

What is called IC50 is the concentration that gives 50% inhibition. Low values mean inhibition by little substance, high ones a need for much substance.

For data set [1], the system named is THP-1. The data set can be described thus: Cytotoxicity against human THP1 cells. The data set is classed as cell-based.
The test system of data set [2] is Leishmania major. The data set can be described thus: Antileishmanial activity against promastigote form of Leishmania major JISH118 infected in human THP1 cells by Giemsa staining. The data set is classed as functional, cell-based. Conditions: JISH118, THP-1. The gist of the method:
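THP-1 cells grown in RPMI-1640 with 1% L-glutamine and 10% HIFBS, seeded at 5.0 x 10^4 macrophages/well and made adherent with PMA for 3 days at 37 °C, 5% CO2. Infected with stationary-stage L. major promastigotes (cultured at 26°C in Schneider's medium) at macrophage:parasite 1:5, held at 34 °C for 48 h. Extracellular parasites washed out, compounds added at various concentrations. Activity from % infected cells versus untreated after methanol fixation and Giemsa staining; triplicate.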

The test system of data set [3] is U-937. Briefly: Cytotoxicity against human U937 cells up to 50 uM. The data set is classed as cell-based.
The nature of data set [4]: Selectivity index, ratio of IC50 for human THP1 cells to IC50 for promastigote form of Leishmania major JISH118 infected in human THP1 cells. The data set is classed as toxicity, cell-based. The note with it: read-out: Ratio IC50. In a few lines:
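Selectivity index taken as the IC50 in THP-1 cells divided by the antileishmanial IC50 from infected THP-1 macrophages.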

The subject of data set [5] is U-937. The data set can be described thus: Cytotoxicity against human U937 cells. The format is cell-based.
The test system of data set [6] is Leishmania major. Briefly: Potency index, ratio of pentamidine IC50 to test compound IC50 for promastigote form of Leishmania major JISH118 infected in human THP1 cells. The format is functional.

`COc1ccc(O)c(/C=N/NC(=O)c2ccc(-c3nnc(-c4ccccc4OC)o3)cc2)c1`: the IC50 in data set [1] turned out to be 303 µM; in data set [2], 16.3 µM. In addition, the Activity entry in data set [3] was “Non-Toxic”. In addition, the selectivity ratio in data set [4] was 18.6.

Take `COc1ccccc1-c1nnc(-c2ccc(C(=O)N/N=C/c3cccnc3)cc2)o1`: the results for the IC50 in data set [1] and in data set [2] were 167 µM and 46.5 µM, respectively. Further, the Activity result in data set [3] is “Non-Toxic”. Further, in data set [4], the selectivity ratio is 3.6.

As for `COc1ccccc1-c1nnc(-c2ccc(C(=O)N/N=C/c3cccc(O)c3)cc2)o1`, the IC50 amounted to 398 µM in data set [1] and 18.1 µM in data set [2]. Also, the Activity entry in data set [3] was “Non-Toxic”. The selectivity ratio in data set [4] came to 22.

For `COc1ccccc1-c1nnc(-c2ccc(C(=O)N/N=C/c3ccccn3)cc2)o1`, the IC50 in data set [1] came out at 67 µM; in data set [2], 9.06 µM; in data set [5] it was 68.6 µM. Besides, the selectivity ratio in data set [4] came out at 7.4.

Consider `COc1ccccc1-c1nnc(-c2ccc(C(=O)N/N=C/c3cccc(C)c3)cc2)o1`, for which, in data set [2], half-maximal inhibition (IC50) was put at 40.2 µM. In addition, the Activity entry in data set [3] is given as “Non-Toxic”.

On to `COc1ccccc1-c1nnc(-c2ccc(C(=O)N/N=C/c3cc(O)c(O)cc3O)cc2)o1`, for which the IC50 stood at 5.4 µM in data set [1], 0.98 µM in data set [2] and 7.46 µM in data set [5]. For the same compound, in data set [4], the selectivity ratio was 5.5.

In data set [2], `COc1ccccc1-c1nnc(-c2ccc(C(=O)N/N=C/c3ccccc3C)cc2)o1` registered an IC50 of 34.1 µM. The Activity entry in data set [3] is “Non-Toxic”.

With `COc1ccccc1-c1nnc(-c2ccc(C(=O)N/N=C/c3ccc(Cl)cc3Cl)cc2)o1`, the values for the IC50 in data set [1], in data set [2] and in data set [5] were 78.8 µM, 5.12 µM and 75.6 µM, respectively. Further, in data set [4], the selectivity ratio came out at 15.4.

The compound `COc1ccccc1-c1nnc(-c2ccc(C(=O)N/N=C/c3ccccc3Cl)cc2)o1` registered an IC50 in data set [2] of 29.1 µM. The Activity entry in data set [3] is “Non-Toxic”.

With `COc1ccccc1-c1nnc(-c2ccc(C(=O)N/N=C/c3cc(O)ccc3O)cc2)o1`, the IC50 in data set [1] turned out to be 100 µM; in data set [2], 4.46 µM. Besides, in data set [3], the Activity result is “Non-Toxic”. Also, in data set [4], the selectivity ratio amounted to 22.4.

In data set [2], `COc1ccccc1-c1nnc(-c2ccc(C(=O)N/N=C/c3ccc(C)cc3)cc2)o1` gave an IC50 of 29.6 µM. The Activity result in data set [3] is “Non-Toxic”.

Take `COc1ccc(/C=N/NC(=O)c2ccc(-c3nnc(-c4ccccc4OC)o3)cc2)c(O)c1`: the figures for the IC50 in data set [1] and in data set [2] were 308 µM and 6.6 µM, respectively. In addition, the Activity result in data set [3] is “Non-Toxic”. Moreover, the selectivity ratio in data set [4] turned out to be 46.6.

In turn, `COc1ccc(/C=N/NC(=O)c2ccc(-c3nnc(-c4ccccc4OC)o3)cc2)cc1` returned an IC50 in data set [2] of 74.2 µM. The Activity result in data set [3] is given as “Non-Toxic”.

Compound `COc1ccccc1-c1nnc(-c2ccc(C(=O)N/N=C/c3cccc(Cl)c3)cc2)o1` came in with an IC50 in data set [2] of 20.7 µM. The Activity result in data set [3] is “Non-Toxic”.

For `COc1ccccc1-c1nnc(-c2ccc(C(=O)N/N=C/c3c(O)cc(O)cc3O)cc2)o1`, the IC50 in data set [1] was 12.4 µM; in data set [2], 4.78 µM; in data set [5], 15.2 µM. The selectivity ratio in data set [4] was 2.6.

`COc1ccccc1-c1nnc(-c2ccc(C(=O)N/N=C/c3ccccc3[N+](=O)[O-])cc2)o1`: the IC50 in data set [1] was 161 µM; in data set [2] it was 64.5 µM. The Activity entry in data set [3] was “Non-Toxic”. In addition, the selectivity ratio in data set [4] was determined as 2.5.

As to `COc1ccccc1-c1nnc(-c2ccc(C(=O)N/N=C/c3ccccc3F)cc2)o1`, the IC50 in data set [1] was 313 µM; in data set [2], 5.18 µM. The Activity result in data set [3] is on record as “Non-Toxic”. The selectivity ratio in data set [4] was 60.4.

Consider `COc1ccccc1-c1nnc(-c2ccc(C(=O)N/N=C/c3ccc(Cl)cc3)cc2)o1`, for which the midpoint of inhibition in data set [2], the IC50, lay at 34.1 µM. Also, the Activity entry in data set [3] is on record as “Non-Toxic”.

Turning to `COc1ccccc1-c1nnc(-c2ccc(C(=O)N/N=C/c3cccc([N+](=O)[O-])c3)cc2)o1`, the IC50 was 119 µM in data set [1] and 74.2 µM in data set [2]. For the same compound, the Activity entry in data set [3] is “Non-Toxic”. Moreover, the selectivity ratio in data set [4] came out at 1.6.

In the case of `COc1ccccc1-c1nnc(-c2ccc(C(=O)N/N=C/c3ccc(F)cc3)cc2)o1`, the IC50 in data set [1] came out at 427 µM; in data set [2], 14.2 µM. Besides, the Activity result in data set [3] is on record as “Non-Toxic”. Further, in data set [4], the selectivity ratio is 30.1.

Consider `COc1cccc(/C=N/NC(=O)c2ccc(-c3nnc(-c4ccccc4OC)o3)cc2)c1`, for which, in data set [2], the IC50 turned out to be 78.6 µM. In data set [3], the Activity entry is “Non-Toxic”.

Turning to `COc1ccccc1-c1nnc(-c2ccc(C(=O)N/N=C/c3cccc(O)c3O)cc2)o1`, the values for the IC50 in data set [1] and in data set [2] were 102 µM and 1.4 µM, respectively. The Activity entry in data set [3] is on record as “Non-Toxic”. In addition, the selectivity ratio in data set [4] is 72.6.

For `COc1ccccc1-c1nnc(-c2ccc(C(=O)N/N=C/c3ccc(O)c(O)c3)cc2)o1`, the IC50 in data set [1] was determined as 100 µM; in data set [2] it was 0.95 µM. Besides, in data set [6], the “Ratio IC50” value is 7. In addition, the Activity result in data set [3] is listed as “Non-Toxic”. In addition, the selectivity ratio in data set [4] is 105.

Turning to `COc1ccccc1-c1nnc(-c2ccc(C(=O)N/N=C/c3ccc(O)cc3O)cc2)o1`, the IC50 in data set [1] is 104 µM; in data set [2], 3.78 µM. Also, the Activity result in data set [3] was “Non-Toxic”. For the same compound, the selectivity ratio in data set [4] worked out at 27.5.

For `COc1ccccc1-c1nnc(-c2ccc(C(=O)N/N=C/c3ccccc3O)cc2)o1`, the IC50 in data set [1] stood at 207 µM; in data set [2] it was 4.14 µM. For the same compound, the Activity entry in data set [3] is given as “Non-Toxic”. The selectivity ratio in data set [4] came out at 50.

Regarding `N=C(N)c1ccc(OCCCCCOc2ccc(C(=N)N)cc2)cc1` [PENTAMIDINE], the IC50 in data set [1] came out at 7.7 µM; in data set [5] it was 6.02 µM. Also, in data set [4], the selectivity ratio turned out to be 1.1.

With `COc1ccccc1-c1nnc(-c2ccc(C(=O)N/N=C/c3ccc([N+](=O)[O-])cc3)cc2)o1`, the IC50 was 203 µM in data set [1] and 56.5 µM in data set [2]. Besides, the Activity entry in data set [3] was “Non-Toxic”. For the same compound, in data set [4], the selectivity ratio is 3.6.

As for `COc1ccccc1-c1nnc(-c2ccc(C(=O)N/N=C/c3ccc(O)cc3)cc2)o1`, the values for the IC50 in data set [1] and in data set [2] were 261 µM and 7.45 µM, respectively. Moreover, the Activity entry in data set [3] was “Non-Toxic”. For the same compound, the selectivity ratio in data set [4] is 35.

As for `COc1ccc(/C=N/NC(=O)c2ccc(-c3nnc(-c4ccccc4OC)o3)cc2)cc1O`, the figures for the IC50 in data set [1] and in data set [2] were 260 µM and 6.4 µM, respectively. In addition, in data set [3], the Activity entry is given as “Non-Toxic”. Also, the selectivity ratio in data set [4] worked out at 40.6.

For `COc1ccccc1-c1nnc(-c2ccc(C(=O)N/N=C/c3cccc(F)c3)cc2)o1`, the IC50 in data set [1] came to 353 µM; in data set [2], 6.35 µM. Besides, the Activity result in data set [3] is on record as “Non-Toxic”. For the same compound, in data set [4], the selectivity ratio worked out at 55.6.

On to `COc1ccccc1-c1nnc(-c2ccc(C(=O)N/N=C/c3ccncc3)cc2)o1`, for which the figures for the IC50 in data set [1] and in data set [2] were 173 µM and 38.5 µM, respectively. In addition, the Activity entry in data set [3] is recorded as “Non-Toxic”. Moreover, the selectivity ratio in data set [4] came out at 4.5.
